Columns and labels:
Prostaglandin E synthase = target: T1, Prostaglandin E synthase (Homo sapiens, UniProt O14684); experiment: Inhibition of mPGES-1 in human IL-1beta-stimulated A549 cell microsomes assessed as reduction of PGE2 formation from PGH2 preincubated for 15 mins by HPLC analysis; format: cell-based
T1 sequence (O14684 whole entry): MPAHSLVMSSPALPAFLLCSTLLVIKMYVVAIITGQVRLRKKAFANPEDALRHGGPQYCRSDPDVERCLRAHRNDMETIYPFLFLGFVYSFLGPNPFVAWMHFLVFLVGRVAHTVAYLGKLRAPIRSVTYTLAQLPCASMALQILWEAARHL
How it was run: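 A549 cells stimulated with 2 ng/mL IL-1β for 72 h at 37 °C, 5% CO2, then sonicated and homogenized. Microsomal pellet collected at 174000g, 1 h, 4 °C. Membranes diluted in 0.1 M K3PO4, pH 7.4, with 2.5 mM glutathione. Compound or vehicle added for 15 min at 4 °C. Reaction started with 20 μM PGH2, stopped after 1 min with FeCl2/citric acid containing 11β-PGE2 internal standard. PGE2 measured by SPE-HPLC.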

Histone deacetylase = experiment: Inhibition of HDAC in human HeLa cell nuclear extract using BML-KI104 Fluor de Lys as substrate by fluorescence-based assay

| SMILES | IC50 (Prostaglandin E synthase) [µM] | IC50 (Histone deacetylase) [µM] |
| --- | --- | --- |
| COc1cc(/C=C/C(=O)CC(=O)/C=C/c2ccc(OC/C=C(\C)CC/C=C(\C)CCC=C(C)C)c(OC)c2)ccc1O | 2 | 84.2 |
| COc1cc(/C=C/C(=O)CC(=O)/C=C/c2ccc(OC/C=C(\C)CCC=C(C)C)c(OC)c2)ccc1OC/C=C(\C)CCC=C(C)C | 2 | 188 |
| COc1cc(/C=C/C(=O)CC(=O)/C=C/c2ccc(OCC=C(C)C)c(OC)c2)ccc1OCC=C(C)C | 2 | 347 |
| COc1cc(/C=C/C(=O)C(C/C=C(\C)CCC=C(C)C)(C/C=C(\C)CCC=C(C)C)C(=O)/C=C/c2ccc(OC/C=C(\C)CCC=C(C)C)c(OC)c2)ccc1OC/C=C(\C)CCC=C(C)C | 2 | 786 |
| COc1cc(/C=C/C(=O)C(CC=C(C)C)C(=O)/C=C/c2ccc(OCC=C(C)C)c(OC)c2)ccc1OCC=C(C)C | 2 | – |

The remaining compounds from weak to strong by IC50 (Prostaglandin E synthase), led by results:

| IC50 (Prostaglandin E synthase) [µM] | IC50 (Histone deacetylase) [µM] | SMILES |
| --- | --- | --- |
| 2 | 217 | COc1cc(/C=C/C(=O)C(C/C=C(\C)CCC=C(C)C)C(=O)/C=C/c2ccc(OC/C=C(\C)CCC=C(C)C)c(OC)c2)ccc1OC/C=C(\C)CCC=C(C)C |
| 2 | – | COc1cc(/C=C/C(=O)C(CC=C(C)C)(CC=C(C)C)C(=O)/C=C/c2ccc(OCC=C(C)C)c(OC)c2)ccc1OCC=C(C)C |
| 2 | 122 | COc1cc(/C=C/C(=O)CC(=O)/C=C/c2ccc(OC/C=C(\C)CC/C=C(\C)CCC=C(C)C)c(OC)c2)ccc1OC/C=C(\C)CC/C=C(\C)CCC=C(C)C |
| 1.02 | 495 | COc1cc(/C=C/C(=O)CC(=O)/C=C/c2ccc(OC/C=C(\C)CCC=C(C)C)c(OC)c2)ccc1O |
| 0.93 | 5620 | COc1cc(/C=C/C(=O)CC(=O)/C=C/c2ccc(OCC=C(C)C)c(OC)c2)ccc1O |
| 0.22 | – | COc1cc(/C=C/C(=O)CC(=O)/C=C/c2ccc(O)c(OC)c2)ccc1O [CURCUMIN] |

Reference: ChEMBL document CHEMBL3758135 (J Nat Prod, 2015)
